ChEMBL document CHEMBL1287802, “Convergent synthesis of fluorescence-labeled probes of Annonaceous acetogenins and visualization of their cell distribution” (Bioorg Med Chem, 2010)
One block for each molecule: values may come before it. Calls of active or inactive are those of the source. No cut-off for these calls is given here.

Legend:
[1] = Growth inhibition of human HBC4 cells after 48 hrs by sulforhodamine B assay; format: functional; details: HBC4, 48 h
Method in brief: (§1)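 Tested in the JFCR39 panel of 39 human cancer cell lines. Cells were exposed to compound for 48 h, and growth was measured as the change in total cellular protein by sulforhodamine B colorimetry. GI50 (molar concentration for 50% growth inhibition) was calculated by a previously reported method. Fingerprints were plotted as log differences of each line's GI50 from the panel mean.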

[2] = Growth inhibition of human BSY1 cells after 48 hrs by sulforhodamine B assay; format: functional; details: BSY-1, 48 h; method in brief: as §1
[3] = Growth inhibition of human HBC5 cells after 48 hrs by sulforhodamine B assay; format: functional; details: HBC5, 48 h; method in brief: as §1
[4] = test system: MCF7; assay: Growth inhibition of human MCF7 cells after 48 hrs by sulforhodamine B assay; format: functional; details: MCF7, 48 h; method in brief: as §1
[5] = Growth inhibition of human MDA-MB-23 cells after 48 hrs by sulforhodamine B assay; format: functional; details: MDA-MB-23, 48 h, read-out: pGI50 (converted); method in brief: as §1
[6] = test system: U-251; assay: Growth inhibition of human U251 cells after 48 hrs by sulforhodamine B assay; format: functional; details: U-251, 48 h; method in brief: as §1
[7] = test system: SF-268; assay: Growth inhibition of human SF268 cells after 48 hrs by sulforhodamine B assay; format: functional; details: SF-268, 48 h; method in brief: as §1
[8] = test system: SF-295; assay: Growth inhibition of human SF295 cells after 48 hrs by sulforhodamine B assay; format: functional; details: SF-295, 48 h; method in brief: as §1
[9] = test system: SF-539; assay: Growth inhibition of human SF539 cells after 48 hrs by sulforhodamine B assay; format: functional; details: SF-539, 48 h; method in brief: as §1
[10] = test system: SNB-75; assay: Growth inhibition of human SNB75 cells after 48 hrs by sulforhodamine B assay; format: functional; details: SNB-75, 48 h; method in brief: as §1
[11] = test system: SNB-78; assay: Growth inhibition of human SNB78 cells after 48 hrs by sulforhodamine B assay; format: functional; details: SNB-78, 48 h; method in brief: as §1
[12] = test system: HCC 2998; assay: Growth inhibition of human HCC2998 cells after 48 hrs by sulforhodamine B assay; format: functional; details: HCC 2998, 48 h, read-out: pGI50 (converted); method in brief: as §1
[13] = test system: KM12; assay: Growth inhibition of human KM12 cells after 48 hrs by sulforhodamine B assay; format: functional; details: KM12, 48 h; method in brief: as §1
[14] = test system: HT-29; assay: Growth inhibition of human HT-29 cells after 48 hrs by sulforhodamine B assay; format: functional; details: HT-29, 48 h; method in brief: as §1
[15] = test system: NCI-H23; assay: Growth inhibition of human NCI-H23 cells after 48 hrs by sulforhodamine B assay; format: functional; details: NCI-H23, 48 h; method in brief: as §1
[16] = test system: NCI-H226; assay: Growth inhibition of human NCI-H226 cells after 48 hrs by sulforhodamine B assay; format: functional; details: NCI-H226, 48 h; method in brief: as §1
[17] = test system: NCI-H522; assay: Growth inhibition of human NCI-H522 cells after 48 hrs by sulforhodamine B assay; format: functional; details: NCI-H522, 48 h; method in brief: as §1
[18] = test system: NCI-H460; assay: Growth inhibition of human NCI-H460 cells after 48 hrs by sulforhodamine B assay; format: functional; details: NCI-H460, 48 h; method in brief: as §1
[19] = test system: A549; assay: Growth inhibition of human A549 cells after 48 hrs by sulforhodamine B assay; format: functional; details: A549, 48 h; method in brief: as §1
[20] = test system: DMS-273; assay: Growth inhibition of human DMS273 cells after 48 hrs by sulforhodamine B assay; format: functional; details: DMS-273, 48 h; method in brief: as §1
[21] = test system: DMS-114; assay: Growth inhibition of human DMS114 cells after 48 hrs by sulforhodamine B assay; format: functional; details: DMS-114, 48 h; method in brief: as §1
[22] = test system: LOX IMVI; assay: Growth inhibition of human LOXIMVI cells after 48 hrs by sulforhodamine B assay; format: functional; method in brief: as §1
[23] = test system: OVCAR-3; assay: Growth inhibition of human OVCAR-3 cells after 48 hrs by sulforhodamine B assay; format: functional; details: OVCAR-3, 48 h; method in brief: as §1
[24] = test system: OVCAR-4; assay: Growth inhibition of human OVCAR4 cells after 48 hrs by sulforhodamine B assay; format: functional; details: OVCAR-4, 48 h; method in brief: as §1
[25] = test system: OVCAR-5; assay: Growth inhibition of human OVCAR5 cells after 48 hrs by sulforhodamine B assay; format: functional; details: OVCAR-5, 48 h; method in brief: as §1
[26] = test system: OVCAR-8; assay: Growth inhibition of human OVCAR8 cells after 48 hrs by sulforhodamine B assay; format: functional; details: OVCAR-8, 48 h; method in brief: as §1
[27] = test system: SK-OV-3; assay: Growth inhibition of human SKOV3 cells after 48 hrs by sulforhodamine B assay; format: functional; details: SK-OV-3, 48 h; method in brief: as §1
[28] = Growth inhibition of human RXF631L cells after 48 hrs by sulforhodamine B assay; format: functional; details: RXF 631, 48 h; method in brief: as §1
[29] = test system: ACHN; assay: Growth inhibition of human ACHN cells after 48 hrs by sulforhodamine B assay; format: functional; method in brief: as §1
[30] = test system: St-4; assay: Growth inhibition of human St-4 cells after 48 hrs by sulforhodamine B assay; format: functional; details: St-4, 48 h; method in brief: as §1
[31] = Growth inhibition of human MKN1 cells after 48 hrs by sulforhodamine B assay; format: functional; details: MKN-1, 48 h; method in brief: as §1
[32] = test system: MKN-7; assay: Growth inhibition of human MKN7 cells after 48 hrs by sulforhodamine B assay; format: functional; details: MKN-7, 48 h; method in brief: as §1
[33] = test system: MKN-28; assay: Growth inhibition of human MKN28 cells after 48 hrs by sulforhodamine B assay; format: functional; details: MKN-28, 48 h; method in brief: as §1
[34] = test system: MKN-45; assay: Growth inhibition of human MKN45 cells after 48 hrs by sulforhodamine B assay; format: functional; details: MKN-45, 48 h; method in brief: as §1
[35] = test system: MKN-74; assay: Growth inhibition of human MKN74 cells after 48 hrs by sulforhodamine B assay; format: functional; details: MKN-74, 48 h; method in brief: as §1
[36] = test system: DU-145; assay: Growth inhibition of human DU145 cells after 48 hrs by sulforhodamine B assay; format: functional; details: DU-145, 48 h, read-out: pGI50 (converted); method in brief: as §1
[37] = test system: PC-3; assay: Growth inhibition of human PC3 cells after 48 hrs by sulforhodamine B assay; format: functional; details: PC-3, 48 h; method in brief: as §1
[38] = test system: HCT-15; assay: Growth inhibition of human HCT15 cells after 48 hrs by sulforhodamine B assay; format: functional; details: HCT-15, 48 h; method in brief: as §1
[39] = test system: HCT-116; assay: Growth inhibition of human HCT116 cells after 48 hrs by sulforhodamine B assay; format: functional; details: HCT-116, 48 h; method in brief: as §1
[40] = target: ABC-type oligopeptide transporter ABCB9 (Homo sapiens) (UniProt Q9NP78); assay: Effect on human GFP-tagged TAPL-mediated cellular uptake expressed in CHO-K1 cells assessed as localization to endoplasmic reticulum at 10 uM after 5 hrs using ER-Tracker red staining by confocal laser scanning microscopic analysis; format: cell-based
Sequence of ABC-type oligopeptide transporter ABCB9 (Homo sapiens) (Q9NP78 whole entry): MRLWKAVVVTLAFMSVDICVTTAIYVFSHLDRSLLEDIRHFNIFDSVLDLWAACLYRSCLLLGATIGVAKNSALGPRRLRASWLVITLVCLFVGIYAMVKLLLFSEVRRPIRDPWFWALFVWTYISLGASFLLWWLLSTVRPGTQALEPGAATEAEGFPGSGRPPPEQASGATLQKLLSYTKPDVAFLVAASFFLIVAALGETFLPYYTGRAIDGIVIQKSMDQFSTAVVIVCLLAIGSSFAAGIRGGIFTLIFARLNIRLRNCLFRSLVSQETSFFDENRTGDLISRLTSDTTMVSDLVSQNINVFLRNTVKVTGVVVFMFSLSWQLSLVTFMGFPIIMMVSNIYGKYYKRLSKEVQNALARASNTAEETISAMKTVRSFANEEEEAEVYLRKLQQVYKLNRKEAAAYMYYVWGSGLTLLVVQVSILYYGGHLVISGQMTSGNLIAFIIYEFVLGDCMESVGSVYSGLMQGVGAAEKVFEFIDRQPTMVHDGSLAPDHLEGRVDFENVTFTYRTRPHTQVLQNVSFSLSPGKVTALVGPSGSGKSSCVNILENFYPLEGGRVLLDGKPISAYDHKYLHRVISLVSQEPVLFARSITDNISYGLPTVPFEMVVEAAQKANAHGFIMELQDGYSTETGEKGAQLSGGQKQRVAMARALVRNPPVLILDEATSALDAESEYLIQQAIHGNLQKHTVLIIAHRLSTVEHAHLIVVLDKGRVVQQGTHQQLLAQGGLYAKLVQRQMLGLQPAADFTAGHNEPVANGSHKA
Method in brief: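 CHO-K1 cells were cultured two days at 37 °C in Ham's F12 with 7% fetal calf serum. They were loaded with 10 µM dansyl probe in medium for 5 h, washed five times, then stained with ER-Tracker Red. Live confocal imaging used 405 nm excitation for dansyl and 559 nm for the tracker, with overlap of signals assessed. Samples were run in duplicate.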

[41] = Cytotoxicity against CHOK1 cells at 10 uM after 24 hrs; format: cell-based, Cricetulus griseus; details: chinese hamster, cho-k1, 24 h
Method in brief: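 CHO-K1 cells were grown two days at 37 °C in Ham's F12 with 7% fetal calf serum in glass-bottomed dishes. They were exposed to 10 µM probe for 5 h, washed, and imaged. Dishes were then incubated a further 24 h. Toxicity was judged by microscopic inspection for desquamated or suspended cells.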

[42] = target: ABC-type oligopeptide transporter ABCB9 (Homo sapiens) (UniProt Q9NP78); assay: Effect on human GFP-tagged TAPL-mediated cellular uptake expressed in CHO-K1 cells assessed as localization to lysosome at 10 uM after 5 hrs by confocal laser scanning microscopic analysis

GI50 [4]: 16.2 µM
GI50 [6]: 75.9 µM
GI50 [12]: > 100 µM
GI50 [14]: 69.2 µM
GI50 [15]: 18.6 µM
GI50 [16]: 22.9 µM
GI50 [17]: 8.13 µM
GI50 [18]: 51.3 µM
GI50 [19]: 26.3 µM
GI50 [23]: 38.9 µM
GI50 [24]: 60.3 µM
GI50 [25]: 38.9 µM
GI50 [26]: 69.2 µM
GI50 [27]: 81.3 µM
GI50 [29]: 33.9 µM
GI50 [32]: 0.0525 µM
GI50 [33]: 0.01 µM
GI50 [34]: 43.7 µM
GI50 [35]: 0.191 µM
GI50 [36]: > 100 µM
GI50 [37]: 29.5 µM
GI50 [38]: 72.4 µM
GI50 [39]: 15.8 µM
SMILES: C[C@H]1C=C(CCCCCCCCCCCC[C@@H](O)[C@H]2CC[C@H]([C@H](O)CCCCCCCCCNc3ccc([N+](=O)[O-])c4nonc34)O2)C(=O)O1
GI50 [1]: 64.6 µM
GI50 [2]: 33.1 µM
GI50 [3]: 21.9 µM
GI50 [5]: > 100 µM
GI50 [7]: 89.1 µM
GI50 [8]: 7.24 µM
GI50 [9]: 33.9 µM
GI50 [10]: 51.3 µM
GI50 [11]: 97.7 µM
GI50 [13]: 36.3 µM
GI50 [20]: 19.1 µM
GI50 [21]: 0.01 µM
GI50 [22]: 10.7 µM
GI50 [28]: 67.6 µM
GI50 [30]: 33.1 µM
GI50 [31]: 21.4 µM

Activity [40]: Active
GI50 [4]: 6.03 µM
GI50 [6]: > 100 µM
GI50 [12]: > 100 µM
GI50 [14]: > 100 µM
GI50 [15]: 3.47 µM
GI50 [16]: 29.5 µM
GI50 [17]: 4.9 µM
GI50 [18]: > 100 µM
GI50 [19]: > 100 µM
GI50 [23]: > 100 µM
GI50 [24]: > 100 µM
GI50 [25]: > 100 µM
GI50 [26]: > 100 µM
GI50 [27]: > 100 µM
GI50 [29]: > 100 µM
GI50 [32]: 0.0398 µM
GI50 [33]: 0.0692 µM
GI50 [34]: > 100 µM
GI50 [35]: 1.55 µM
GI50 [36]: > 100 µM
GI50 [37]: 81.3 µM
GI50 [38]: > 100 µM
GI50 [39]: 8.91 µM
Activity [42]: inactive
SMILES: C[C@H]1C=C(CCCCCCCCCCCC[C@@H](O)[C@H]2CC[C@H]([C@H](O)CCCCCCCCCNS(=O)(=O)c3cccc4c(N(C)C)cccc34)O2)C(=O)O1
Activity [41]: Non-toxic
GI50 [1]: > 100 µM
GI50 [2]: > 100 µM
GI50 [3]: > 100 µM
GI50 [5]: > 100 µM
GI50 [7]: > 100 µM
GI50 [8]: 0.513 µM
GI50 [9]: > 100 µM
GI50 [10]: > 100 µM
GI50 [11]: > 100 µM
GI50 [13]: > 100 µM
GI50 [20]: > 100 µM
GI50 [21]: 0.0234 µM
GI50 [22]: > 100 µM
GI50 [28]: > 100 µM
GI50 [30]: > 100 µM
GI50 [31]: > 100 µM

SMILES: CCCCCCCCCCCC[C@@H](O)[C@H]1CC[C@H]([C@H](O)CCCCCCCCCCCCC2=C[C@H](C)OC2=O)O1 [REL-SOLAMIN]
GI50 [1]: > 100 µM
GI50 [2]: > 100 µM
GI50 [3]: > 100 µM
GI50 [4]: 70.8 µM
GI50 [5]: > 100 µM
GI50 [6]: > 100 µM
GI50 [7]: > 100 µM
GI50 [8]: > 100 µM
GI50 [9]: > 100 µM
GI50 [10]: > 100 µM
GI50 [11]: > 100 µM
GI50 [12]: > 100 µM
GI50 [13]: > 100 µM
GI50 [14]: > 100 µM
GI50 [15]: 72.4 µM
GI50 [16]: > 100 µM
GI50 [17]: 57.5 µM
GI50 [18]: > 100 µM
GI50 [19]: > 100 µM
GI50 [20]: > 100 µM
GI50 [21]: 4.37 µM
GI50 [22]: 29.5 µM
GI50 [23]: > 100 µM
GI50 [24]: > 100 µM
GI50 [25]: > 100 µM
GI50 [26]: > 100 µM
GI50 [27]: > 100 µM
GI50 [28]: > 100 µM
GI50 [29]: > 100 µM
GI50 [30]: > 100 µM
GI50 [31]: > 100 µM
GI50 [32]: 12.9 µM
GI50 [33]: 14.1 µM
GI50 [34]: > 100 µM
GI50 [35]: > 100 µM
GI50 [36]: > 100 µM
GI50 [37]: > 100 µM
GI50 [38]: > 100 µM
GI50 [39]: > 100 µM
